Two molecules from paper PMC9946004 (Infection and Drug Resistance, 2023) can be followed below.

In brackets after ≈: the same amount, converted by molar mass.

What all share (assay): MIC by broth microdilution
Holding throughout (format): cell-based
Settings in all cases: Staphylococcus aureus
For orientation: In broth dilution the organism is exposed to a series of concentrations in liquid medium.

The subject of one test is S. aureus ATCC29213. The method in brief:
(§1)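 Broth microdilution per CLSI 2018 in Mueller–Hinton broth, in triplicate. Inoculum was 5×10^5 CFU/mL, incubated 20 h at 37 °C. MIC was the lowest concentration with no visible growth. ATCC29213 served as the quality-control strain.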

For test [1], the system named is S. aureus 18-W26-14 (MRSA). The method in brief:
as §1

Test [2] relates to S. aureus 18-W27-73 (MRSA). In short, it runs like this: as §1

As a reminder, the MIC is the least concentration at which growth counts as inhibited. Turning to `CC(=O)NC[C@H]1CN(c2ccc(N3CCOCC3)c(F)c2)C(=O)O1` [Linezolid, linezolid], the minimal inhibitory concentration (MIC) against S. aureus ATCC29213 stood at 2 µg/mL (≈ 5.93 µM); in test [1], 4 µg/mL (≈ 11.9 µM); in test [2], 2 µg/mL (≈ 5.93 µM).

Consider `CN[C@H](CC(C)C)C(=O)N[C@H]1C(=O)N[C@@H](CC(N)=O)C(=O)N[C@H]2C(=O)N[C@H]3C(=O)N[C@H](C(=O)N[C@H](C(=O)O)c4cc(O)cc(O)c4-c4cc3ccc4O)[C@H](O)c3ccc(c(Cl)c3)Oc3cc2cc(c3O[C@@H]2O[C@H](CO)[C@@H](O)[C@H](O)[C@H]2O[C@H]2C[C@](C)(N)[C@H](O)[C@H](C)O2)Oc2ccc(cc2Cl)[C@H]1O` [Vancomycin, vancomycin], for which the MIC against S. aureus ATCC29213 came out at 1 µg/mL (≈ 0.69 µM); in test [1], 2 µg/mL (≈ 1.38 µM); in test [2] it was 1 µg/mL (≈ 0.69 µM).
